Calls of active or inactive are those of the source. No cut-off for these calls is given here.
What was measured:
[1] = tested on: Syrian golden hamster; experiment: Inhibition of wax ester in Syrian golden hamster ear model for sebum at 1% administered topically BID 5 days a week for 2 weeks measured 18 to 24 hrs after the final dose; assay type: functional, Mesocricetus auratus
[2] = Artificial human sebum-water partition coefficient, log K of the compound; assay type: physicochemical
How it was run: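 About 5 mg artificial human sebum, spiked with drug at 1 mg/250 μL sebum, was equilibrated with 1 mL saturated aqueous solution at 37 C for 15 h. Drug concentration in the aqueous phase was then analysed, and the sebum–water partition coefficient was derived from it.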

[3] = target: T1, Progesterone receptor (Homo sapiens, UniProt P06401); experiment: Binding affinity to progesterone receptor by PRB assay
T1 sequence (P06401 whole entry): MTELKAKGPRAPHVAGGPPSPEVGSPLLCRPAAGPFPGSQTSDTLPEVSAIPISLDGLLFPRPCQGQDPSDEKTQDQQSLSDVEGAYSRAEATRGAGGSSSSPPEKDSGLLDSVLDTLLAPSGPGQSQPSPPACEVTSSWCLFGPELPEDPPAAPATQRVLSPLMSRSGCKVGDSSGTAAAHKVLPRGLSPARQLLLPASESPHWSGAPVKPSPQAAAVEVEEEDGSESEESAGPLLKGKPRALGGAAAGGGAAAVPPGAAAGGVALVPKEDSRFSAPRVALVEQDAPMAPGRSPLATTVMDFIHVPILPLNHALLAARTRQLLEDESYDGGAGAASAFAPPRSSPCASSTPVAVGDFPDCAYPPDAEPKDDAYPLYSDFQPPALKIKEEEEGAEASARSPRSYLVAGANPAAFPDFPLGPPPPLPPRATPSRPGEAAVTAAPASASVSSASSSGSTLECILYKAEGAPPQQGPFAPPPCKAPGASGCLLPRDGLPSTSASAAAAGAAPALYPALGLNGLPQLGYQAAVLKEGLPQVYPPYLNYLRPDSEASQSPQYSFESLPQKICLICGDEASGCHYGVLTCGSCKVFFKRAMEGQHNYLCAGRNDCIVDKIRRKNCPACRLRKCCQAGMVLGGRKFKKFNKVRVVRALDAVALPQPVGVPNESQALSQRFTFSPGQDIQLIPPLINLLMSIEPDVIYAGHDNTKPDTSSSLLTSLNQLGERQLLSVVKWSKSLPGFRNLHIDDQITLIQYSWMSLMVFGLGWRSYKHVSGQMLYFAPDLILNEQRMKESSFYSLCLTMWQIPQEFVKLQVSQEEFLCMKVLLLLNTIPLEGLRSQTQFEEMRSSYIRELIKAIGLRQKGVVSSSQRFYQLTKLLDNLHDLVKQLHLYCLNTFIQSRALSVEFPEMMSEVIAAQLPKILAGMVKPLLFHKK

[4] = tested on: Syrian golden hamster; experiment: Inhibition of cholesterol ester in Syrian golden hamster ear model for sebum at 1% administered topically BID 5 days a week for 2 weeks measured 18 to 24 hrs after the final dose; assay type: functional, Mesocricetus auratus
[5] = target: T2, Androgen receptor (Homo sapiens, UniProt P10275); experiment: Antagonist activity at androgen receptor in human MDA-MB-453 cells coexpressing MMTV-ARE reporter gene assessed as inhibition of DHT-induced response; assay type: functional, cell-based
T2 sequence (P10275 whole entry): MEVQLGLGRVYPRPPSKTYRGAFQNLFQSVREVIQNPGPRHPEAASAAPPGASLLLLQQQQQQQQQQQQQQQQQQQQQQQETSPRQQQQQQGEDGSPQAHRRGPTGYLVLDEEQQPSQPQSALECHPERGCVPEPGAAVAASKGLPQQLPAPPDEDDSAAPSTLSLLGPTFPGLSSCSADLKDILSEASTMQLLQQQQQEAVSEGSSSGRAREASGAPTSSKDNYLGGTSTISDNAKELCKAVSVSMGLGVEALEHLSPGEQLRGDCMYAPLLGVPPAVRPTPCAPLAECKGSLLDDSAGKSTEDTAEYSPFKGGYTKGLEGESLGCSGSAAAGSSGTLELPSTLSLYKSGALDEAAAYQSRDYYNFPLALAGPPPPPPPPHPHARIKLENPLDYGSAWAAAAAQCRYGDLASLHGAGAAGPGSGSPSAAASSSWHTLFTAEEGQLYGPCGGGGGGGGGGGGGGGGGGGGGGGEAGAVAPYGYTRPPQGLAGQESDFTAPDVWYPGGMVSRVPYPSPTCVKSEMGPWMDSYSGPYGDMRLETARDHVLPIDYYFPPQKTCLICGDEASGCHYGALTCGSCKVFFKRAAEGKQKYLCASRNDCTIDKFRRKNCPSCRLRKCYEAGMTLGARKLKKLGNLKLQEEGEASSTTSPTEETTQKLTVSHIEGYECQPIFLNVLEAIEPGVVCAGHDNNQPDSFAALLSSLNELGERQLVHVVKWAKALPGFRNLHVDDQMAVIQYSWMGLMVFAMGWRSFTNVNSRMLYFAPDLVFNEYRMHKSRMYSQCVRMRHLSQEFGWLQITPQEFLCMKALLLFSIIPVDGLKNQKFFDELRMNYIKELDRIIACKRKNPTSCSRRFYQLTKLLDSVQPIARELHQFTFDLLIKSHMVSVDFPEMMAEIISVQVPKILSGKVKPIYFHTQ

[6] = target: T2, Androgen receptor; experiment: Displacement of [3H]DHT from human AR expressed in baculovirus Sf9 cells system by scintillation counting
[7] = Octanol-buffer partition coefficient, log D at pH 7.4; assay type: physicochemical; conditions: read-out: LogD7.4
[8] = tested on: Syrian golden hamster; experiment: Inhibition of wax ester in Syrian golden hamster ear model for sebum at 1.5% administered topically BID 5 days a week for 2 weeks measured 18 to 24 hrs after the final dose; assay type: functional, Mesocricetus auratus
[9] = tested on: Syrian golden hamster; experiment: Inhibition of cholesterol ester in Syrian golden hamster ear model for sebum at 1.5% administered topically BID 5 days a week for 2 weeks measured 18 to 24 hrs after the final dose; assay type: functional, Mesocricetus auratus
[10] = tested on: Sus scrofa; experiment: Toxicity in minipig assessed as dermal toleration at 25% administered topically BID for 7 days; assay type: organism-based; conditions: pig, in vivo, topical_or_ocular, 168 h
[11] = tested on: Sus scrofa; experiment: Toxicity in minipig assessed as systemic antiandrogenic effect at 25% administered topically BID for 7 days; assay type: organism-based; conditions: pig, in vivo, topical_or_ocular, 168 h
[12] = tested on: Rattus norvegicus; experiment: Toxicity in Sprague-Dawley rat assessed as systemic antiandrogenic effect at 0.5 to 300 mg/kg, po administered once-daily for 7 days; assay type: organism-based; set-up: dose 0.5-300 mg/kg, route oral; conditions: in vivo, 168 h
[13] = Drug level in Syrian golden hamster sebaceous gland at 0.2% administered topically after 8 hrs; assay type: ADME, tissue-based, Mesocricetus auratus; conditions: topical or ocular, read-out: Drug uptake
[14] = Intrinsic clearance in human liver microsomes after 1 hr by LC/MS/MS method; assay type: ADME, Microsome
[15] = tested on: Rattus norvegicus; experiment: Liver blood flow in rat at 1 mg/kg, iv; assay type: ADME, organism-based; set-up: dose 1 mg/kg, route intravenous; conditions: in vivo
[16] = target: T3, Estrogen receptor (Homo sapiens, UniProt P03372); experiment: Binding affinity to estrogen receptor
T3 sequence (P03372 whole entry): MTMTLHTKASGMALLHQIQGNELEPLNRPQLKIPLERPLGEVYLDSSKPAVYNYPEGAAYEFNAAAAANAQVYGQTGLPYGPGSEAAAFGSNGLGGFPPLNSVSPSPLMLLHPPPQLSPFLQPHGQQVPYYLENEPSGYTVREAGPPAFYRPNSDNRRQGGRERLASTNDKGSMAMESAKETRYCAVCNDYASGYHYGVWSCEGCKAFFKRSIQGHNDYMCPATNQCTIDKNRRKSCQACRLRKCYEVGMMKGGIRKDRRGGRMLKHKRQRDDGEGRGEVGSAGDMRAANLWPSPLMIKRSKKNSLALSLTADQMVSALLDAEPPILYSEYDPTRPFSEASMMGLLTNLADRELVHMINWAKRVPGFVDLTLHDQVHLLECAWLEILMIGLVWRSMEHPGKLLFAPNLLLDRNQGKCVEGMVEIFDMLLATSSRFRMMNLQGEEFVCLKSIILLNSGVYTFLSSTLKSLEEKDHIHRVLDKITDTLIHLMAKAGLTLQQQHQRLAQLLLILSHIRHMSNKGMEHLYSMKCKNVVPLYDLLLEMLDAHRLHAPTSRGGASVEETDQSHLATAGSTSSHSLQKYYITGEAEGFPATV

[17] = Hamster sebum-water partition coefficient, log K of the compound; assay type: ADME
[18] = tested on: Syrian golden hamster; experiment: Reduction in wax ester-associated sebaceous gland size decrease in Syrian golden hamster ear model for sebum administered topically BID 5 days a week for 2 weeks measured 18 to 24 hrs after the final dose; assay type: functional, organism-based; conditions: Mesocricetus auratus
How it was run: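 Hamsters were dosed on the ear twice daily for 2 weeks. Sebaceous gland size was quantified by fatty acid synthase immunohistochemical staining and correlated with wax ester reduction by correlation coefficient.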

[19] = Clearance in human; assay type: ADME, organism-based; conditions: in vivo
[20] = tested on: Syrian golden hamster; experiment: Inhibition of wax ester in Syrian golden hamster ear model for sebum administered topically BID 5 days a week for 2 weeks measured 18 to 24 hrs after the final dose; assay type: functional, Mesocricetus auratus
How it was run: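 Golden Syrian hamster ear model with twice-daily topical dosing for 2 weeks in the vehicle chosen for phase 1 studies. Wax ester production was measured across a range of doses, and ED50 was expressed as % dose. Data are mean ± SEM, N = 5.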

[21] = Clearance in rat at 1 mg/kg, iv; assay type: ADME, organism-based; set-up: dose 1 mg/kg, route intravenous; conditions: in vivo
[22] = Binding affinity to thyroid hormone receptor
[23] = target: T4, Glucocorticoid receptor (Homo sapiens, UniProt P04150); experiment: Binding affinity to glucocorticoid receptor
T4 sequence (P04150 whole entry): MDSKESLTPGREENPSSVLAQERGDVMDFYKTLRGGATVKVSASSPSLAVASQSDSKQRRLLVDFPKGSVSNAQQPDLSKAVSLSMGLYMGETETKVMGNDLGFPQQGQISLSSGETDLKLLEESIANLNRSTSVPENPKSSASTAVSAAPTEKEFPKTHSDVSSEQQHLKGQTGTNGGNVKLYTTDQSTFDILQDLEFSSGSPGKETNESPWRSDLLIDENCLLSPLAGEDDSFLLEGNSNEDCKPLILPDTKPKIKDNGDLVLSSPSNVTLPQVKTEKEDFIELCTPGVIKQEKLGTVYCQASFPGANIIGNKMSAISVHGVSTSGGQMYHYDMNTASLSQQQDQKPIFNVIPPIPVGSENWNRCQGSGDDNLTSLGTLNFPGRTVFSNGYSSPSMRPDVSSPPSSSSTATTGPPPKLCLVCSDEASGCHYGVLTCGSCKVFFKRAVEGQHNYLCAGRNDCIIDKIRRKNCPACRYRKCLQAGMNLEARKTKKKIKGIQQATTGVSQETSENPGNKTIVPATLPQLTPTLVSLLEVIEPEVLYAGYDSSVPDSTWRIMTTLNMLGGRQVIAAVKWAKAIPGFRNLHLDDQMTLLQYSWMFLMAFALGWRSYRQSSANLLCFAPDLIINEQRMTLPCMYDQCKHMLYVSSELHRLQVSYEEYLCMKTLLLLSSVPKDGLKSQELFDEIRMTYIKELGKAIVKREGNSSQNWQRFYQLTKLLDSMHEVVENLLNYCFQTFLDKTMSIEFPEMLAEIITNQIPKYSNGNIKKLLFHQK

[24] = tested on: Syrian golden hamster; experiment: Toxicity in Syrian golden hamster ear model for sebum assessed as cytotoxicity-mediated sebaceous gland size administered topically BID 5 days a week for 2 weeks measured 18 to 24 hrs after the final dose; assay type: organism-based, Mesocricetus auratus; conditions: in vivo, topical_or_ocular
How it was run: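 After 2 weeks of twice-daily topical application to hamster ears, sebocytes were examined histopathologically for cytotoxic changes alongside the reduction in sebaceous gland size.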

[25] = tested on: Mus musculus; experiment: Toxicity in BALB/c mouse assessed as lymph node contact hypersensitivity at 25% administered for 4 days; assay type: organism-based; conditions: in vivo, 96 h
[26] = Elimination half life in Syrian golden hamster sebaceous gland at 0.2% administered topically after 8 hrs; assay type: ADME, tissue-based, Mesocricetus auratus; conditions: topical or ocular, read-out: beta t1/2 (converted)
[27] = tested on: Mus musculus; experiment: Toxicity in BALB/c mouse assessed as skin sensitization at 25% administered for 4 days; assay type: organism-based; conditions: in vivo, 96 h

| Structure (SMILES) | inhibition (INH) [1] | log K [2] | IC50 [3] | inhibition (INH) [4] | IC50 [5] | IC50 [6] | logD [7] | other results |
| --- | --- | --- | --- | --- | --- | --- | --- | --- |
| N#Cc1ccc(Sc2ccccc2F)cc1C(F)(F)F | 64% | 4.48 | 6950 nM | 50% |  |  |  |  |
| CC1(C)CN(Cc2ccccc2F)C(=O)[C@@H]1Oc1ccc(C#N)c(C(F)(F)F)c1 | 72% | 3.95 | 4820 nM | 42% | 44 nM | 174 nM |  |  |
| N#Cc1ccc(O[C@@H]2CCCC[C@H]2C#N)cc1C(F)(F)F |  | 3.03 |  |  |  |  | 3.4 |  |
| CSc1ccc(CN2CC(C)(C)[C@@H](Oc3ccc(C#N)c(C(F)(F)F)c3)C2=O)cc1 |  | 4.6 | > 10000 nM |  | 28 nM | 316 nM |  | inhibition (INH) [8]: 89%; inhibition (INH) [9]: 75% |
| N#Cc1ccc(Oc2ccc(F)cc2F)cc1C(F)(F)F | 31% | 4.06 | > 10000 nM | 24% | 60 nM | 488 nM |  |  |
| CCCN1CC(C)(C)[C@@H](Oc2ccc(C#N)c(C(F)(F)F)c2)C1=O |  | 2.74 |  |  |  |  | 3.33 |  |
| CC1(C)CN(Cc2ccccc2)C(=O)[C@@H]1Oc1ccc(C#N)c(C(F)(F)F)c1 | 78% | 3.92 | 4400 nM | 61% | 38 nM | 100 nM | 4.88 | Activity [10]: Non-toxic; Activity [11]: Non-toxic; Activity [12]: Non-toxic; concentration at 8 h [13]: 156 µM; CLint scaled [14]: 121 mL/min/kg; LBF [15]: 80%; IC50 [16]: > 10000 nM; log K [17]: 3.85; Activity [18]: Active; clearance [19]: 16 mL/min/kg; ED50 [20]: 0.02 mg/cm2; clearance [21]: 57 mL/min/kg; IC50 [22]: > 10000 nM; IC50 [23]: > 10000 nM; Activity [24]: Non-toxic; Activity [25]: Non-toxic; half-life [26]: 7 h; Activity [27]: Non-toxic |
| C[C@H](O)CC[C@H](C)Oc1ccc(C#N)c(C(F)(F)F)c1 |  | 2.06 |  |  |  |  | 3.73 |  |
